IDE inh – human IDE inhibitors in live cells, primary screen, fluorescence polarization, HEK cells, FAbetaB substrate; AID 434962, 2010; FAbetaB cleavage; Insulin-degrading enzyme (Homo sapiens), P14735; hit rate 0.41% among 320,000; inhibition, % at 5.59 µM;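 active means percent inhibition above the average of all tested compounds plus 3 SD, set per screening campaign, cut at about 16% in these data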;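 further: IDE supplied by intact live HEK cells; FP after avidin binding of uncleaved biotin substrate so inhibition keeps polarization high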
IDE act – human IDE activators in live cells, primary screen, fluorescence polarization, HEK cells, FAbeta-B substrate | activation, % at 5.96 µM | hit rate 0.073% among 340,000 | AID 493087, 2011 | FAbeta-B cleavage; 0% vehicle, 100% cell-free pure enzyme wells;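 active means activation above the mean of all tested compounds plus 3 SD, set per screening campaign, cut at about 17% in these data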
CSN inh – inhibitors of CSN-mediated cullin deneddylation, primary screen, biochemical, fluorescence polarization, uHTS; Purified CSN, SCF-Nedd8-OG deneddylation; hit rate 0.38% among 360,000; inhibition, % at 12.5 µM; COP9 signalosome complex subunit 5 (Homo sapiens), Q92905;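 active means pattern-corrected inhibition above about 35%, with an unprinted fluorescence ratio check between 0.5 and 1.5, limit read from the data, passing the limit was not always enough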
Target sequence (Q92905 whole entry, looked up, one chain of several): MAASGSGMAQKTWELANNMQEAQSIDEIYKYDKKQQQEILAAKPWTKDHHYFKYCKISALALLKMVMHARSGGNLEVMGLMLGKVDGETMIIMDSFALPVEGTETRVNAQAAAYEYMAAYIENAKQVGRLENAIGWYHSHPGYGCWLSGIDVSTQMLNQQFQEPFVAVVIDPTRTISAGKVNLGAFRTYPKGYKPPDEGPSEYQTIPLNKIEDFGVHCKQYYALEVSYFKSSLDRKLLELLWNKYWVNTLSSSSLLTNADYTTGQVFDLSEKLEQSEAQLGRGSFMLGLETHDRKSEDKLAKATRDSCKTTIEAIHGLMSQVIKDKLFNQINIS
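Detection – fluorescence polarization · System – HEK293T-derived human Csn5 enzyme · Controls – substrate-only high control, full reaction low control · Timing – 90 min, room temperature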
TPT1 inhibitor – Candida albicans TPT1 enzyme inhibitors, primary screen, biochemical, fluorescence polarization; hit rate 0.81% among 300,000; inhibition, % at 5 µM; tRNA 2'-phosphotransferase TPT1 (Candida albicans SC5314); recombinant caTPT1, FP RNA substrate dephosphorylation;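 active means inhibition above the mean of all tested compounds plus 3 SD, set per screening campaign, cut at about 24% in these data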
HNF4A DNA FP – change in binding of human HNF4A to DNA, primary screen, biochemical, fluorescence polarization, FITC-DNA; Hepatocyte nuclear factor 4-alpha (Homo sapiens), P41235; 1 h; activity change, % at 10 µM; hit rate 0.3% among 360,000; in the data active means activity change above about 30%, passing the limit was not always enough
Large screens that a line does not name were inactive. Hits are enriched below; roughly 1.4% of the tested compounds scored in any of these assays.

CCN1C(=O)/C(=C2/Sc3ccc(OC)cc3N2C)SC1=Nc1ccc(OC)cc1	none
COc1ccc(NS(=O)(=O)c2ccc(C)c(NC(=O)CN3C(=O)NC4(CCCC4)C3=O)c2)cc1	CSN inh 109 (no result: TPT1 inhibitor)
C[C@H](NC(=O)C[C@@H]1C=C[C@@H](NC(=O)CN2CCOCC2)[C@@H](CO)O1)c1ccccc1	none (no result: IDE inh, IDE act, TPT1 inhibitor)
C=CCOc1cccn2c(N(C=O)Cc3ccc(OC)cc3)c(CC)nc12	none (no result: IDE inh, IDE act, TPT1 inhibitor)
COc1ccc(CNC(=O)CCC(=O)c2ccc(F)cc2)cc1OC	CSN inh 66.2 (no result: TPT1 inhibitor)
COc1ccc(CN2CCN(Cc3c[nH]c4ccccc34)CC2)cc1OC	none (no result: IDE inh, IDE act, TPT1 inhibitor)
COc1cc(-c2onc3ccc(Br)cc23)cc(OC)c1OC	HNF4A DNA FP 43.0
CC(C)(C)CNC(=O)c1cccc2c1C(=O)c1ccc(N3CCCC3)cc1S2(=O)=O	CSN inh 42 (no result: TPT1 inhibitor)
Oc1ccccc1CN1CCCC(N2CCc3ccccc3C2)C1 (stereo not drawn)	none
COc1cccc(CCc2nnc(N)s2)c1	none
C=CCCC(=O)N1C[C@H]2CON(C)[C@H]2C[C@H]1c1ccccc1Br	none (no result: IDE inh, TPT1 inhibitor)
CC(C)c1cccc(-c2ccc3c(c2)S(=O)(=O)c2cccc(C(=O)NCc4ccco4)c2C3=O)c1	CSN inh 49 (no result: TPT1 inhibitor)
S=c1[nH]nc(-c2cc(-c3ccco3)[nH]n2)n1-c1ccccc1Cl	CSN inh 36
Cc1cc(C)n(-c2nc3nonc3nc2Nc2cccc(C)c2C)n1	CSN inh 57
CCC(=O)N1CCc2cc(S(=O)(=O)N3CCc4ccccc4C3)ccc21	CSN inh 78
CN(C)c1ccc(C=c2c3ccccc3n3c2c2ccccc2[n+]3C)cc1	none (no result: IDE inh, TPT1 inhibitor)
CC1OC2CC(=O)OC2C2=C1C(=O)c1c(O)cccc1C2=O (stereo not drawn)	none (no result: IDE inh, IDE act, TPT1 inhibitor)
O=C(Nc1ccncc1NC(=O)c1cccc([N+](=O)[O-])c1)c1cccc([N+](=O)[O-])c1	CSN inh 41
CC(=O)N1CC[n+]2c(-c3ccc(Cl)cc3Cl)csc21	IDE inh 17
O=C(NCc1ccco1)c1cnc2sccn2c1=O	none
Cc1ccc([C@@H]2CC(=O)[C@@H]3CN(S(=O)(=O)c4ccc(C)cc4)[C@H](c4ccccc4)C[C@@H]3N2S(=O)(=O)c2ccc(Cl)cc2)cc1	none (no result: IDE inh, IDE act, TPT1 inhibitor)
Cc1ccc(C)n1-c1sc2c(c1C(=O)O)CCCC2	CSN inh 38.7
O=C(C=Cc1cccs1)c1ccccc1	none (no result: IDE inh, TPT1 inhibitor)
Cc1ccc(Cn2ccc(NC(=O)c3cc(-c4ccc(Br)cc4)on3)n2)cc1	none
CN(CCO)c1ccc(C=NNc2ccc([N+](=O)[O-])cc2S(=O)(=O)Nc2ccccc2C(=O)O)cc1	HNF4A DNA FP 47.2 (no result: IDE act, TPT1 inhibitor)
COC(=O)/C=C/c1ccc2c(c1)OCO2	none
COc1ccc2c(c1)c(=O)oc1c(C)c(OCC(=O)N3CCc4ccccc4C3)ccc12	CSN inh 35.7
CCOC(=O)c1cc(-c2ccccc2)sc1NC(=S)Nc1cc(C)ccn1	HNF4A DNA FP 47
CN(C)C(=O)c1ccc(Oc2ccc(C(=O)N(C)C)cc2)cc1	HNF4A DNA FP 37
C=CCN1C(=O)c2cccc3c(Br)ccc(c23)C1=O	none
CCC(=O)Nc1c(C#N)c2nc3ccccc3nc2n1-c1ccc(C)cc1	none (no result: IDE inh, TPT1 inhibitor)
C#CCOCCOCCOCCNc1nc(N2CCN(C(=O)CCCCCCCCCCNC(=O)Cn3cc(CCCCCN)nn3)CC2)nc(N2CCN(C(=O)CCCCCCCCCCNC(=O)[C@H]([C@@H](C)CC)n3cc(CCCCCN)nn3)CC2)n1	IDE act 25, CSN inh 64, HNF4A DNA FP 52
O=C1NC[C@H](Cc2ccccc2)N(C[C@@H]2CCCN2C[C@H](Cc2ccc(O)cc2)N2C[C@H](Cc3ccccc3)N(CC3CCCCCC3)C(=O)C2=O)C1=O	none (no result: IDE inh, IDE act, TPT1 inhibitor)
Nc1nc(SCC(=O)NCC2CCCO2)[nH]c(=O)c1NC(=O)c1ccco1 (stereo not drawn)	CSN inh 46.3
Nc1sc(Cc2ccccc2)cc1C(=O)c1c(-c2ccccc2)[nH]c2ccccc12	none (no result: IDE inh, IDE act, TPT1 inhibitor)
CCOc1ccc(CN(C)C(=O)CNC(=O)c2sc3ccccc3c2Cl)cc1	none (no result: TPT1 inhibitor)
CCOC(=O)C1=C(c2ccccc2)N=c2s/c(=C\c3ccco3)c(=O)n2C1c1cccs1 (stereo not drawn)	CSN inh 37.8
COC(=O)Cc1coc2cc(OC)ccc12	none (no result: TPT1 inhibitor)
COc1cccc2sc3ccc(NCCC4CCCN4C)cc3c(=O)c12 (stereo not drawn)	none
CCn1c(SCC(=O)c2ccccc2)nnc1-c1cccnc1	HNF4A DNA FP 35.8
Cc1nc(SCC(=O)Nc2ccccn2)n[nH]1	none
CC1=CC2=NC(=O)/C(=C\c3cccn3CCOc3ccccc3C)C(=N)N2O1	none
CCOc1ccc(CCNC(=O)CCc2nnc3ccc(N4CCCCC4)nn23)cc1OCC	none
O=C(O)c1cccc(-n2cccc2/C=C2/NC(=O)N(c3ccc(Cl)cc3)C2=O)c1	none (no result: IDE inh, TPT1 inhibitor)
COc1ccc(-c2csc(COC(=O)C(C)(C)C)n2)cc1	CSN inh 104.9
COc1ccc(Cc2c(-c3ccc(C)cc3)nc3ccc(Cl)cn23)c(C)c1	none (no result: IDE inh, IDE act, TPT1 inhibitor)
Cc1cc(-c2ccccc2)nc(Nc2nc3c(C)cccc3c(=O)[nH]2)n1	HNF4A DNA FP 53 (no result: IDE inh, TPT1 inhibitor)
Cc1ccc(Cn2ccc(NC(=O)c3cc(-c4ccco4)on3)n2)cc1	CSN inh 51.6
COc1ccc(N2C(=O)c3ccc(C(=O)Nc4ccc(NC(C)=O)cc4)cc3C2=O)cc1	none
COc1ccc(C(CNC(=O)c2cccc(S(=O)(=O)Nc3cccc(C)c3)c2)N2CCOCC2)cc1 (stereo not drawn)	none
O=C(/C=C/c1ccc(OCCCF)cc1)Nc1ccnc(-c2ccncc2)n1	none
C#CCOCCOCCOCCNc1nc(N2CCN(C(=O)CCCCCCCCCCNC(=O)[C@H](CCCCN)n3cc(C)nn3)CC2)nc(N2CCN(C(=O)CCCCCCCCCCNC(=O)[C@@H]([C@H](C)CC)n3cc(CCCCCN)nn3)CC2)n1	IDE act 39, CSN inh 111
CCc1nnc(NS(=O)(=O)c2ccc(NC(=O)c3cccc(OC)c3)cc2)s1	none
CC(C)c1ccc(NC(=O)c2ccc3c(c2)C(=O)N(Cc2cccnc2)C3=O)cc1	none
S=c1[nH]nc(C2CCCCC2)n1/N=C/c1ccc(Br)s1	HNF4A DNA FP 34.6
COc1ccc(C(=O)/C=C/c2ccccc2)c(OC)c1	none
Cc1cccc(C(=Cc2ccc([N+](=O)[O-])cc2)C(=O)O)c1	none (no result: IDE inh, IDE act, TPT1 inhibitor)

Source: PubChem (several laboratories)
